Measurements published in ChEMBL document CHEMBL2417367 (Bioorg Med Chem, 2013).

How the values were obtained:
A549 = assay: Cytotoxicity against human A549 cells after 72 hrs by MTT assay; assay type: functional, cell-based; conditions: A549, 72 h
MKN-45 = assay: cells; conditions: Homo sapiens, MKN-45, 72 h
HT-29 = assay: cells; conditions: Homo sapiens, HT-29, 72 h
MDA-MB-231 = assay: Cytotoxicity against human MDA-MB-231 cells after 72 hrs by MTT assay; assay type: functional, cell-based; conditions: MDA-MB-231, 72 h
Outline: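 Cells were grown in MEM with 10% FBS. About 4×10^3 cells per well were seeded and incubated 24 h at 37 °C in 5% CO2. Compounds were then added at set final concentrations for 72 h. MTT (final 5 µg/mL) was added for 4 h at 37 °C, and formazan was dissolved in DMSO and read at 492 nm against a 630 nm reference. Each line was tested three times; IC50 is mean ± SD.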

NCI-H460 = assay: cells; conditions: Homo sapiens, NCI-H460, 72 h
SMMC-7721 = assay: cells; conditions: Homo sapiens, SMMC-7721, 72 h
cells = conditions: Homo sapiens, U-87 MG, 72 h

Compound	IC50 (A549) [nM]	IC50 (MKN-45) [nM]	IC50 (HT-29) [nM]	IC50 (MDA-MB-231) [nM]	IC50 (NCI-H460) [nM]	IC50 (SMMC-7721) [nM]	IC50 (cells) [nM]
COc1cc2c(Oc3ccc(NC(=O)N/N=C(\C)c4ccccc4)cc3F)ccnc2cc1OCCCN1CCCCC1	160	640	200	960	–	–	–
CC/C(=N\NC(=O)Nc1ccc(Oc2ccnc3cc(OCCCN4CCCCC4)c(OC)cc23)c(F)c1)c1ccccc1	290	930	330	1100	–	–	–
COc1cc2c(Oc3ccc(NC(=O)N/N=C/C(C)C)cc3F)ccnc2cc1OCCCN1CCCCC1	1900	2000	1100	2700	–	–	–
COc1cc2c(Oc3ccc(NC(=S)N/N=C/c4ccc(F)cc4F)cc3F)ccnc2cc1OCCCN1CCCCC1	190	680	330	950	–	–	–
COc1cc2c(Oc3ccc(NC(=S)N/N=C/c4ccccc4[N+](=O)[O-])cc3F)ccnc2cc1OCCCN1CCCCC1	250	450	140	830	–	–	–
COc1cc2c(Oc3ccc(NC(=S)N/N=C/c4ccco4)cc3F)ccnc2cc1OCCCN1CCCCC1	470	880	400	1100	–	–	–
COc1cc2c(Oc3ccc(NC(=O)NNCc4ccc(F)cc4F)cc3F)ccnc2cc1OCCCN1CCC(C)CC1	350	860	660	1300	–	–	–
COc1cc2c(Oc3ccc(NC(=O)N/N=C/c4ccccc4)cc3F)ccnc2cc1OCCCN1CCOCC1	350	670	200	2100	–	–	–
COc1cc2c(Oc3ccc(NC(=O)N/N=C/c4ccc(F)cc4)cc3F)ccnc2cc1OCCCN1CCOCC1	200	560	96	1600	–	–	–
COc1cc2c(Oc3ccc(NC(=O)N/N=C/c4ccc(Cl)cc4)cc3F)ccnc2cc1OCCCN1CCOCC1	330	640	160	1200	–	–	–
COc1cc2c(Oc3ccc(NC(=O)N/N=C/c4ccc(OC(F)(F)F)cc4)cc3F)ccnc2cc1OCCCN1CCOCC1	880	1200	1400	1800	–	–	–
COc1cc2c(Oc3ccc(NC(=O)N/N=C/c4ccc(C(F)(F)F)cc4)cc3F)ccnc2cc1OCCCN1CCOCC1	790	780	1100	1100	–	–	–
COc1cc2c(Oc3ccc(NC(=O)N/N=C/c4ccc(F)cc4)cc3F)ccnc2cc1OCCCN1CCCCC1	89	490	130	820	69	330	–
COc1cc2c(Oc3ccc(NC(=O)N/N=C/c4ccccc4)cc3F)ccnc2cc1OCCCN1CCCCC1	160	580	180	1000	–	–	–
COc1cc2c(Oc3ccc(NC(=O)N/N=C/c4ccc(Cl)cc4)cc3F)ccnc2cc1OCCCN1CCCCC1	220	470	98	940	63	410	24
COc1cc2c(Oc3ccc(NC(=O)N/N=C/c4ccccc4)cc3F)ccnc2cc1OCCCN1CCC(C)CC1	300	510	240	930	–	–	–
COc1cc2c(Oc3ccc(NC(=O)N/N=C/c4ccc(F)cc4)cc3F)ccnc2cc1OCCCN1CCC(C)CC1	110	610	83	930	–	–	–
COc1cc2c(Oc3ccc(NC(=O)N/N=C/c4ccc(Cl)cc4)cc3F)ccnc2cc1OCCCN1CCC(C)CC1	170	620	140	1200	–	–	–
COc1cc2c(Oc3ccc(NC(=O)N/N=C/c4ccccc4)cc3F)ccnc2cc1OCCCN1CCCC1	420	770	440	950	–	–	–

Compound	IC50 (A549) [nM]	IC50 (MKN-45) [nM]	IC50 (HT-29) [nM]	IC50 (MDA-MB-231) [nM]	IC50 (NCI-H460) [nM]	IC50 (SMMC-7721) [nM]	IC50 (cells) [nM]
COc1cc2c(Oc3ccc(NC(=O)N/N=C/c4ccc(F)cc4)cc3F)ccnc2cc1OCCCN1CCCC1	270	590	220	1300	–	–	–
COc1cc2c(Oc3ccc(NC(=O)N/N=C/c4ccc(Cl)cc4)cc3F)ccnc2cc1OCCCN1CCCC1	410	610	180	1300	–	–	–
COc1cc2c(Oc3ccc(NC(=O)N/N=C/c4ccc(F)c(F)c4)cc3F)ccnc2cc1OCCCN1CCCCC1	270	710	380	1300	–	–	–
COc1cc2c(Oc3ccc(NC(=O)N/N=C/c4ccccc4F)cc3F)ccnc2cc1OCCCN1CCCCC1	130	570	220	920	–	–	–
COc1cc2c(Oc3ccc(NC(=O)N/N=C/c4ccc(F)cc4F)cc3F)ccnc2cc1OCCCN1CCCCC1	78	560	190	850	77	300	18
COc1cc2c(Oc3ccc(NC(=O)N/N=C/c4ccccc4F)cc3F)ccnc2cc1OCCCN1CCC(C)CC1	220	490	180	880	–	–	–
COc1cc2c(Oc3ccc(NC(=O)N/N=C/c4ccccc4C(F)(F)F)cc3F)ccnc2cc1OCCCN1CCCCC1	130	590	160	730	–	–	–
COc1cc2c(Oc3ccc(NC(=O)N/N=C/c4ccccc4C#N)cc3F)ccnc2cc1OCCCN1CCCCC1	190	520	260	610	–	–	–
COc1cc2c(Oc3ccc(NC(=O)N/N=C/c4cccc([N+](=O)[O-])c4)cc3F)ccnc2cc1OCCCN1CCCCC1	750	760	320	1000	–	–	–
COc1cc2c(Oc3ccc(NC(=O)N/N=C/c4ccc([N+](=O)[O-])cc4)cc3F)ccnc2cc1OCCCN1CCCCC1	820	890	370	1400	–	–	–
COc1cc2c(Oc3ccc(NC(=O)N/N=C/c4ccccc4[N+](=O)[O-])cc3F)ccnc2cc1OCCCN1CCCCC1	190	480	150	550	–	–	–
COc1cccc(/C=N/NC(=O)Nc2ccc(Oc3ccnc4cc(OCCCN5CCCCC5)c(OC)cc34)c(F)c2)c1	340	730	330	1200	–	–	–
COc1ccc(OC)c(/C=N/NC(=O)Nc2ccc(Oc3ccnc4cc(OCCCN5CCCCC5)c(OC)cc34)c(F)c2)c1	860	860	590	1500	–	–	–
COc1cc2c(Oc3ccc(NC(=O)N/N=C/c4c(C)cc(C)cc4C)cc3F)ccnc2cc1OCCCN1CCCCC1	1900	650	700	1100	–	–	–
COc1cc2c(Oc3ccc(NC(=O)N/N=C/c4cccnc4)cc3F)ccnc2cc1OCCCN1CCCCC1	460	790	320	880	–	–	–
COc1cc2c(Oc3ccc(NC(=O)N/N=C/c4ccco4)cc3F)ccnc2cc1OCCCN1CCCCC1	440	710	360	910	–	–	–
COc1cc2c(Oc3ccc(NC(=O)N/N=C/c4ccc[nH]4)cc3F)ccnc2cc1OCCCN1CCCCC1	540	930	440	1000	–	–	–
C=CCc1cccc(/C=N/NC(=O)CN2CCN(Cc3ccccc3)CC2)c1O [PAC-1]	–	820	830	4600	–	–	–
